# Bioassay records as filed in PubChem.
# The full list was thinned out, with hits kept by preference.
# Lmaj promast: inhibitors of Leishmania major promastigote growth | 9% of 200,000 active | Leishmania major promastigotes, resazurin fluorescence viability | inhibition, % at 10 µM; in the data active means inhibition above about 50%;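 further: promastigotes grown with compound for 44 hours at 28 °C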
# PolyA inhibitor: blocks polyadenylation in yeast reporter cells; S. cerevisiae SKY197-pL101 polyadenylation reporter, beta-gal luminescence; efflux-impaired pdr1/pdr3 knockout yeast; score 100 = 6 SD above DMSO; activity score, % at 12 µM; 0.02% of 300,000 active; AID 1875;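 active means lowest replicate activity score at least 50, where 100 means six control SD above control mean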;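 further: yeast exposed to compound for 9 h at 30 °C; higher score means more reporter readthrough which indicates perturbed polyadenylation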
# NALP1 inh: inhibitors of NALP1 inflammasome in yeast | S. cerevisiae NALP1/ASC/caspase-1 growth, X-gal OD620, 72 h | inhibition, % at 10 µM | 0.61% of 280,000 active | AID 2071; in the data active means inhibition mostly above about 24%, no sharp cut-off; inactive means mostly below about 32%
# NALP3 yeast inh: blocks the NALP3 inflammasome reconstituted in yeast; Yeast reconstituted NLRP3/ASC/caspase-1, beta-gal luminescence, 24 h; inhibition, % at 10 µM; 0.39% of 330,000 active;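 active means inhibition of 50% or more; inactive means inhibition below 50%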
# T cruzi repl: T. cruzi replication inhibition; 1.4% of 300,000 active; T. cruzi beta-gal in NIH3T3, luminescence, 90 h; inhibition, % (test concentration not listed); AID 1885;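 active means mean inhibition across valid replicates above about 55%, limit read from the data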;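 further: signal also drops with host cell toxicity which is not excluded here; higher percent means less beta-gal luminescence so fewer parasites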
#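 compound dosing = single 50 nL compound addition per well in DMSO | material = NIH/3T3 host cells with β-galactosidase reporter T. cruzi | input = 5,000 host fibroblasts per well | timing = ≥90 h infection period, 3 h prior cell attachment | read-out basis = percent inhibition of parasite-derived β-gal signal | detection = GalScreen β-gal luminescence, detergent lysis, 60 min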
# Calb FLC: affects C. albicans growth with fluconazole; growth inhibition, % (test concentration not listed); AID 1979; 0.57% of 300,000 active; C. albicans CaCi-2 + fluconazole, Alamar Blue growth, 48 h;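 active means growth inhibition above about 58% in most replicates, limit read from the data, passing the limit was not always enough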;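 further: all wells also contain fluconazole at 8 µg/ml as a sub-toxic cotreatment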
# Numbers stand for hits; – = inactive; ? = inconclusive; · = not tested or not shown.
SMILES,Lmaj promast,PolyA inhibitor,NALP1 inh,NALP3 yeast inh,T cruzi repl,Calb FLC
Cc1csc(NC(=O)CSc2nnc(NC(=O)COc3ccccc3)s2)n1,51.2,–,–,–,–,–
COc1cc(OC)c(C(=O)CCC(=O)O)cc1OC,71.1,–,–,–,–,–
O=C(CSc1cccc[n+]1[O-])Nc1ccccc1Oc1ccccc1,100,–,–,–,82,?
COc1ccc(N(CC(=O)Nc2ccc(F)cc2F)S(=O)(=O)c2c(C)nn(C)c2C)cc1,·,–,–,–,–,–
CCC(OCC(O)CN1CCN(CCN2C(=O)c3cccc4cccc(c34)C2=O)CC1)c1ccccc1 (configuration not stated),97,–,–,–,–,–
COc1ccccc1C(=O)N1CCN(C2CCN(Cc3ccccc3)CC2)CC1,91.2,–,–,–,–,–
COCC1CCCCN1Cc1cn[nH]c1-c1ccc2cc(OC)ccc2c1 (configuration not stated),–,–,–,–,70,–
Cc1cc(OCc2cc(C(=O)NCCN3CCCCC3CO)no2)cc(C)c1Cl (configuration not stated),·,–,–,–,–,–
CC(C)n1c(N2CCN(C(=O)Nc3ccc(Cl)cc3)CC2)nc2ccccc21,–,–,–,–,–,73
Cc1ccc(Nc2nnc(SCC(=O)N(C)C3CCS(=O)(=O)C3)s2)cc1 (configuration not stated),56,–,–,–,–,–
O=C(Nc1cccc(Cl)c1)N1CCOCC1,·,–,–,–,–,–
C/C(Cl)=C\COc1cc(C)nc2c(Br)cccc12,–,–,–,–,–,–
c1ccc(CN2CCC(Nc3nc(-c4cccnc4)nc4ccccc34)CC2)cc1,97.9,–,–,–,58.7,–
O=C(CCl)Nc1cccc(S(=O)(=O)N2CCCCCC2)c1,85.5,–,–,–,–,–
O=C(CCS(=O)(=O)c1ccc(Cl)cc1)N1CCN(c2ccccc2F)CC1,–,–,28,–,–,–
c1ccc(CNCCC(Cc2ccccc2)c2ccco2)cc1 (configuration not stated),·,–,·,–,–,–
CCc1ccccc1S(=O)(=O)c1c(C)cc(C)nc1Cl,·,–,–,–,–,–
COc1ccc(C(=O)OCCCc2cc3ccccc3c(=O)o2)cc1,·,·,·,–,·,·
COc1ccc(/C=C/C(=O)c2cc(F)ccc2OC(=O)c2ccc(OC)c(OC)c2)cc1OC,92.1,–,–,–,–,–
CCn1c2ccccc2c2cc(NC(=O)CSc3nnc(-c4cccc(C)c4)o3)ccc21,92.0,–,–,–,–,–
COc1cc2ncnc(NCCCN3CCOCC3)c2cc1OC,·,–,·,–,–,–
Fc1ccc(C(c2nnnn2C2CCCC2)N2CCc3ccccc32)cc1 (configuration not stated),–,–,–,–,–,–
CC(C)COc1ccc(-c2nnc(-c3ccco3)o2)cc1,–,–,–,–,–,–
COc1ccc(NC(=O)CSc2ccccc2)c([N+](=O)[O-])c1,–,–,–,–,–,–
COc1ccc(C2C(C#N)=C(N)Nc3nc4ccccc4n32)cc1 (configuration not stated),64.7,–,–,–,–,–
Cc1ccc(F)cc1NC(=O)COC(=O)c1ccc2ncsc2c1,·,·,·,–,·,·
O=C(CCNC(=O)c1ccccc1Cl)NN=Cc1ccccc1[N+](=O)[O-],·,·,·,–,·,·
O=C(Nc1ccc([N+](=O)[O-])cc1)Nc1ccc(OC(F)F)c(Cl)c1,99,·,–,·,·,·
Cc1ccccc1NC(=O)CSc1ccc(-c2ccco2)nn1,–,–,–,–,–,–
COc1ccc(-c2csc3ncnc(N4CCN(S(=O)(=O)c5cccc(Br)c5)CC4)c23)cc1,·,–,·,–,61.6,–
